Laboratory results from ChEMBL document CHEMBL2062427, “Synthesis, chemical reactivity as Michael acceptors, and biological potency of monocyclic cyanoenones, novel and highly potent anti-inflammatory and cytoprotective agents” (J Med Chem, 2012).
Calls of active or inactive are those of the source. The rule behind the calls is not given here.

Assays:
[1] = Induction of apoptosis in LPS-stimulated C57BL/6 mouse BMDM cells assessed as LDH release at 0.1 uM pretreated for 1 hr before LPS challenge after 8 hrs; format: cell-based
Procedure, shortened: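 Cells were compound-treated, and LPS (100 ng/mL) was added 1 h after the start of compound treatment for 8 h. Supernatant lactate dehydrogenase was measured as % LDH released, as a cell-death read-out. Comparison arms were no-LPS (compound 24 h) and untreated cells. Mean of 2 independent experiments, with standard deviation error bars.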

BMDM [2] = assay: Antiinflammatory activity in C57BL/6 mouse BMDM cells assessed as inhibition of LPS-stimulated TNFalpha production at 0.1 uM pretreated for 1 hr before LPS challenge after 8 to 24 hrs by immunoassay; format: functional, cell-based
Procedure, shortened: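 Macrophages pretreated with compound, then given LPS (100 ng/mL) 1 h after the start of compound exposure for 8 h or 24 h. Culture supernatants were collected at 8 h or 24 h and assayed for secreted TNF-α (pg/mL). Controls were untreated cells and cells given compound without LPS (24 h). Averages of 2 independent experiments; error is standard deviation.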

[3] = Cytotoxicity against C57BL/6 mouse BMDM cells assessed as LDH release after 24 hrs; format: cell-based; conditions: bone marrow-derived macrophages (BMDM cells)
Procedure, shortened: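 Macrophages exposed to compound without LPS for 24 h; culture supernatant assayed for % LDH released as cell-death measure. Averages of 2 independent experiments, SD.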

[4] = biological target: NAD(P)H dehydrogenase [quinone] 1 (Mus musculus) (UniProt Q64669); assay: Induction of NQO1 activity in mouse Hepa-1c1c7 cells assessed as concentration require to double the specific enzyme activity after 48 hrs; format: cell-based
Chain of NAD(P)H dehydrogenase [quinone] 1 (Mus musculus) (Q64669 whole entry): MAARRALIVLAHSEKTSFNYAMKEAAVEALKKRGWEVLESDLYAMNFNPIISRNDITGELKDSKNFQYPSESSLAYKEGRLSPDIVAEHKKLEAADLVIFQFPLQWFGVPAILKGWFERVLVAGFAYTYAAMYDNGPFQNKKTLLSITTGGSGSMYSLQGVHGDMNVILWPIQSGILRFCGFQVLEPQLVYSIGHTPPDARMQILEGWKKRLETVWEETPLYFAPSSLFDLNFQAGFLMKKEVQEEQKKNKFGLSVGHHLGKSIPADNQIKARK
Procedure, shortened: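 Hepa1c1c7 cells, 10,000/well, grown 24 h, then exposed to serial dilutions for 48 h. Potency expressed as concentration doubling NQO1 specific enzyme activity (CD).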

RAW264.7 [5] = assay: Antiinflammatory activity in mouse RAW264.7 cells assessed as inhibition of IFNgamma-stimulated NO production pretreated for 2 hrs before IFNgamma challenge measured after 24 hrs by Griess reaction; format: functional, cell-based
Procedure, shortened: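 RAW 264.7 cells seeded at 30,000/well in triplicate; next day pre-treated 2 h with DMSO or 2-fold serial dilutions (0–200 nM or 0–10 µM), then IFN-γ 20 ng/mL for 24 h. Medium NO by Griess; viability by WST-1. IC50 from suppression of IFN-γ-induced NO normalized to viability; mean of three independent experiments, SD.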

BMDM [6] = assay: Antiinflammatory activity in C57BL/6 mouse BMDM cells assessed as inhibition of LPS-stimulated […] production at 0.5 uM pretreated for 1 hr before LPS challenge after 8 to 24 hrs by immunoassay; format: functional, cell-based
Procedure, shortened: (§1)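 Macrophages given compound at 0.5 µM; LPS 100 ng/mL added 1 h after start of compound treatment, for 8 h or 24 h. Supernatants collected at 8 or 24 h and assayed for LDH release (% released, cell death), TNF-α or IL-1β (pg/mL). Averages of 2 independent experiments, SD.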

BMDM [7] = assay: Antiinflammatory activity in C57BL/6 mouse BMDM cells assessed as inhibition of LPS-stimulated TNFalpha production at 0.5 uM pretreated for 1 hr before LPS challenge after 8 to 24 hrs by immunoassay; format: functional, cell-based; procedure, shortened: as §1
[8] = Induction of apoptosis in LPS-stimulated C57BL/6 mouse BMDM cells assessed as LDH release at 0.5 uM pretreated for 1 hr before LPS challenge after 8 hrs; format: cell-based; procedure, shortened: as §1
RAW264.7 [9] = assay: Ratio of CDDO IC50 to compound IC50 for antiinflammatory activity in mouse RAW264.7 cells assessed as inhibition of IFNgamma-stimulated NO production; format: functional
[10] = Induction of apoptosis in LPS-stimulated C57BL/6 mouse BMDM cells assessed as LDH release at 0.5 uM pretreated for 1 hr before LPS challenge after 24 hrs; format: cell-based; procedure, shortened: as §1

Compound | MNTC at 24 h [3] [nM] | CD [4] [nM] | IC50 (RAW264.7 [5]) [nM] | also measured
C#C[C@]12C=C(C#N)C(=O)C=C1[C@@]1(C)C=C(C#N)C(=O)C(C)(C)[C@@H]1CC2 (racemic) | 100 |  |  | Activity [1]: Not Active; Activity (BMDM [2]): Active
CC1(C)C=CC(=O)C(C#N)=C1 |  | 150 | 305 | 
CC1(C)CC[C@]2(C(=O)O)CC[C@]3(C)[C@H](C(=O)C=C4[C@@]5(C)C=C(C#N)C(=O)C(C)(C)[C@@H]5CC[C@]43C)[C@@H]2C1 [BARDOXOLONE] |  |  | 16.5 | 
C=CC1(C)C=CC(=O)C(C#N)=C1 (stereo not drawn) |  | 150 | 170 | 
C#CC1(C)C=C(C#N)C(=O)CC1 (stereo not drawn) |  | 100 | 152 | 
CC1(C)C=C(C#N)C(=O)C(C)(C)C1 |  | 1900 | 1900 | 
CC1(C#N)C=CC(=O)C(C#N)=C1 (stereo not drawn) |  | 58 | 219 | 
NC(=O)Nc1sc(-c2ccc(F)cc2)cc1C(N)=O | 500 |  |  | Activity (BMDM [6]): inactive; Activity (BMDM [7]): Active; Activity [8]: Toxic
CC#CC1(C)C=CC(=O)C(C#N)=C1 (stereo not drawn) |  | 33 | 7.3 | Ratio IC50 (RAW264.7 [9]): 2
COC(=O)C1(C)C=CC(=O)C(C#N)=C1 (stereo not drawn) |  | 320 | 58 | 
COC(=O)[C@]12CCC(C)(C)C[C@H]1[C@H]1C(=O)C=C3[C@@]4(C)C=C(C#N)C(=O)C(C)(C)[C@@H]4CC[C@@]3(C)[C@]1(C)CC2 [BARDOXOLONE METHYL] | 500 |  |  | Activity [10]: Not Active; Activity (BMDM [7]): Active
C#CC1(C)C=CC(=O)C(C#N)=C1 (stereo not drawn) | 500 | 22 | 5.8 | Activity (BMDM [6]): Active; Activity (BMDM [7]): Active; Activity [8]: Toxic; Ratio IC50 (RAW264.7 [9]): 2
